Where a SMILES comes first, the peptide text is derived from it.

Drawing on ChEMBL document CHEMBL1131115, “Strategies to target kyotorphin analogues to the brain” (1998), this text covers Latency time for 7 compounds.

The species entered for this experiment is Rattus norvegicus. Description: Compound was evaluated for brain targeted delivery system by Tail flick latency as an index of spinal cord mediated analgesia in rats. The class given is functional. In short, it runs like this:
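Male Sprague-Dawley rats, 250-300 g, housed singly at ~25 °C. Compounds in 0.2 mL propylene glycol:DMSO (2:1) given iv via tail vein, 0.0223 mmol/kg (equivalent to 7.5 mg/kg kyotorphin); dose-response range 0.0030-0.0223 mmol/kg. Tail-flick meter, beam set for 7-8 s baseline latency. Baseline 10 min pre-dose, then 15 min to 6 h. Six rats per group; mean ± SE, ANOVA.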
A general note: In hot-plate and tail-flick tests a longer latency is read as antinociception.

Consider `CC(C)CCCC(C)C1CCC2C3CC=C4CC(OC(=O)C(CCCC[n+]5cccc(C(N)=O)c5)NC(=O)C(N)Cc5ccc(O)cc5)CCC4(C)C3CCC12C` (configuration not stated), for which the Latency time is given as 17 s.

On to `CC(C)CCCC(C)C1CCC2C3CC=C4CC(OC(=O)C(CCCCN5C=CCC(C(N)=O)=C5)NC(=O)C(Cc5ccc(O)cc5)NC(=O)OC(C)(C)C)CCC4(C)C3CCC12C` (configuration not stated), for which the Latency time is given as 26 s.

Take `CC(C)CCCC(C)C1CCC2C3CC=C4CC(OC(=O)C(CCCC[n+]5cccc(C(N)=O)c5)NC(=O)[C@H](Cc5ccc(O)cc5)NC(=O)OC(C)(C)C)CCC4(C)C3CCC12C` (some centres not stated): the Latency time came to 10 s.

Regarding `NC(=O)C1=CN(CCCC[C@H](NC(=O)[C@@H](N)Cc2ccc(O)cc2)C(=O)O)C=CC1`, the Latency time is reported as 10 s.

`CC(C)CCCC(C)C1CCC2C3CC=C4CC(OC(=O)C(CCCCN)NC(=O)[C@H](Cc5ccc(O)cc5)NC(=O)OC(C)(C)C)CCC4(C)C3CCC12C` (some centres not stated) returned a Latency time of 10 s.

`NCCCC[C@H](NC(=O)[C@@H](N)Cc1ccc(O)cc1)C(=O)O` (H-Tyr-Lys-OH) yielded a Latency time of 11 s.

Compound `NC(N)=NCCC[C@H](NC(=O)[C@@H](N)Cc1ccc(O)cc1)C(=O)O` [KYOTORPHIN] had a Latency time of 11 s.
